Data from ChEMBL document CHEMBL1268809, “Optimisation of 2-cyano-pyrimidine inhibitors of cathepsin K: improving selectivity over hERG” (Bioorg Med Chem Lett, 2010).
≈ marks a conversion by molar mass, not a printed value.

What was measured:
[1] = molecular target: Voltage-gated inwardly rectifying potassium channel KCNH2 (Homo sapiens, UniProt Q12809); experiment: Displacement of [3H] dofetilide from human ERG channel expressed in HEK293 cells; assay type: cell-based
[2] = Solubility in pH 7.4 PBS solution; assay type: physicochemical
[3] = molecular target: T1, Cathepsin K (Homo sapiens, UniProt P43235); experiment: Inhibition of human recombinant cathepsin K using Z-Phe-Arg-MCA substrate by fluorimetric assay
T1 sequence (P43235 whole entry): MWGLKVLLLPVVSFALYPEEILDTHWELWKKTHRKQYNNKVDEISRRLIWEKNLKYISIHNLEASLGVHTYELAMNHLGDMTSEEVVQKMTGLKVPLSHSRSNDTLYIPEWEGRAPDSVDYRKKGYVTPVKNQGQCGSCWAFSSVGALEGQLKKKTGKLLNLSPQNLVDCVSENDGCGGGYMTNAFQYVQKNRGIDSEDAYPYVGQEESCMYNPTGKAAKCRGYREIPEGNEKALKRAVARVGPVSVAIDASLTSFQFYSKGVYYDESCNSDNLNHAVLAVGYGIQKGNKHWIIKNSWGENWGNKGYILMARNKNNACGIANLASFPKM

[4] = system: Osteoclast; experiment: Inhibition of bone resorption in rabbit osteoclasts; assay type: functional, cell-based; conditions: Oryctolagus cuniculus
[5] = Oral bioavailability in cynomolgus monkey at 4.63 mg/kg; conditions: in vivo
[6] = Oral bioavailability in Wistar rat at 10 mg/kg; assay type: ADME, organism-based; conditions: in vivo
Procedure, shortened: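 Wistar rats were dosed iv at 2 mg/kg and po at 10 mg/kg. Oral bioavailability (F, %) was derived from the two routes.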

[7] = molecular target: Cytochrome P450 2C19 (Homo sapiens, UniProt P33261); experiment: Inhibition of CYP2C19; assay type: ADME
Cytochrome P450 2C19, sequence (P33261 whole entry): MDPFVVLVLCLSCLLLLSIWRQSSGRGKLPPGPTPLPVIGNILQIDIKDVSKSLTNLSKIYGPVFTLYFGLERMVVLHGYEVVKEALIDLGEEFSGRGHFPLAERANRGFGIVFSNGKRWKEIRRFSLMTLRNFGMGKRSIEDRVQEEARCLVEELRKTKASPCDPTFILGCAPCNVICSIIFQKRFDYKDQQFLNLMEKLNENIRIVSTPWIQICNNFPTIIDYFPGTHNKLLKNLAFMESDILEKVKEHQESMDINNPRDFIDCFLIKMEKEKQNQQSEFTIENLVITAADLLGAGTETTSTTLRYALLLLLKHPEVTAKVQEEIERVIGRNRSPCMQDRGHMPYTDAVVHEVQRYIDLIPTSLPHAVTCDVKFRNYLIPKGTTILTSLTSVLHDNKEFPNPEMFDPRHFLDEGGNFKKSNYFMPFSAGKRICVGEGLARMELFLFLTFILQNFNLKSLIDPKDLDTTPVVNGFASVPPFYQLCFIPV

[8] = Oral bioavailability in Beagle dog at 1.96 mg/kg; conditions: in vivo
[9] = molecular target: Cathepsin S (Homo sapiens, UniProt P25774); experiment: Inhibition of human recombinant cathepsin S
Cathepsin S, sequence (P25774 whole entry): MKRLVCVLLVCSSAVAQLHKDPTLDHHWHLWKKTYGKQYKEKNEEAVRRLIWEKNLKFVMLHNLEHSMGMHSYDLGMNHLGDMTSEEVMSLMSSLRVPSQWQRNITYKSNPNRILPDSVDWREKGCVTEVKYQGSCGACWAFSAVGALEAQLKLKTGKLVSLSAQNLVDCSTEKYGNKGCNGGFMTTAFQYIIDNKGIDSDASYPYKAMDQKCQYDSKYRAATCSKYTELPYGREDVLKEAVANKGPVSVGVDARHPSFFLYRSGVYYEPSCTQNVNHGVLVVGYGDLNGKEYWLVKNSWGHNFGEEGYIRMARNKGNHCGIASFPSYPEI

[10] = molecular target: Cytochrome P450 3A4 (Homo sapiens, UniProt P08684); experiment: Inhibition of CYP3A4; assay type: ADME
Cytochrome P450 3A4, sequence (P08684 whole entry): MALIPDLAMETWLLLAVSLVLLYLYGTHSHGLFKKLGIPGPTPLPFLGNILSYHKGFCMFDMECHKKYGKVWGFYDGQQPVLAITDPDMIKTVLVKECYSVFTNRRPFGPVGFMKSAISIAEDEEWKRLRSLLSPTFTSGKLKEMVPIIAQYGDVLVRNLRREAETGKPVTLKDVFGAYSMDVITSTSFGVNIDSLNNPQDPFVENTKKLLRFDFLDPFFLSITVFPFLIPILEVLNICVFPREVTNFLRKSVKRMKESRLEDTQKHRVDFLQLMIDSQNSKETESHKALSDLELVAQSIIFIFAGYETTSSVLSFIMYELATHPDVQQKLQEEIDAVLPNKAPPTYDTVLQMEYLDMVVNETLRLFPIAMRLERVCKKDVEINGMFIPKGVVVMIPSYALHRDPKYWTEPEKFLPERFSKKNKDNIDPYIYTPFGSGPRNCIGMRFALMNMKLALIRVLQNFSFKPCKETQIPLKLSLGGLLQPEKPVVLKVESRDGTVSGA

[11] = molecular target: Procathepsin L (Homo sapiens, UniProt P07711); experiment: Inhibition of human recombinant cathepsin L
Procathepsin L, sequence (P07711 whole entry): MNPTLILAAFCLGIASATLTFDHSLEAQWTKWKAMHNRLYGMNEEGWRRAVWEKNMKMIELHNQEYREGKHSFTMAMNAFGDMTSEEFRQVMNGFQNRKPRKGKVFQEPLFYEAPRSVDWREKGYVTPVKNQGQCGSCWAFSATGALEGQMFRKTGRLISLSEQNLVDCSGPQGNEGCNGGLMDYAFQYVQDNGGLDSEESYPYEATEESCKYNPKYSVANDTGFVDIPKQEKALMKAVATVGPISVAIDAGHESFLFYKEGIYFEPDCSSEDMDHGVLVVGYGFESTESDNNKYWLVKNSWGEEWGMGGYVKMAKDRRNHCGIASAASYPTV

[12] = molecular target: Cathepsin B (Homo sapiens, UniProt P07858); experiment: Inhibition of human recombinant cathepsin B
[13] = molecular target: Cytochrome P450 2C9 (Homo sapiens, UniProt P11712); experiment: Inhibition of CYP2C9; assay type: ADME
Cytochrome P450 2C9, sequence (P11712 whole entry): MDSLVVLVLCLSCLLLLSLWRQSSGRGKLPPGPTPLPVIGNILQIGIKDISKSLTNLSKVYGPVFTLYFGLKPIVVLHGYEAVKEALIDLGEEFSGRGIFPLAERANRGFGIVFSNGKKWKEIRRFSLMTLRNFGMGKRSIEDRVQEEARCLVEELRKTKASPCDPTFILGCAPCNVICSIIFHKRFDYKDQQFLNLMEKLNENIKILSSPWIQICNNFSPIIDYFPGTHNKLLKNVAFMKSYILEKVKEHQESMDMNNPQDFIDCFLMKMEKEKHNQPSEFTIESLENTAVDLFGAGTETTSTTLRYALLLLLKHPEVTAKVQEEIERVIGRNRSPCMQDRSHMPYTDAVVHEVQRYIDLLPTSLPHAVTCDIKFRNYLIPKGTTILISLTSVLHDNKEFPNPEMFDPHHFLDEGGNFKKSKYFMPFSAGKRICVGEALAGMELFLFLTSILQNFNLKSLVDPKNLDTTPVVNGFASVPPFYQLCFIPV

[14] = molecular target: T2, Cytochrome P450 1A2 (Homo sapiens, UniProt P05177); experiment: Inhibition of CYP1A2; assay type: ADME
T2 sequence (P05177 whole entry): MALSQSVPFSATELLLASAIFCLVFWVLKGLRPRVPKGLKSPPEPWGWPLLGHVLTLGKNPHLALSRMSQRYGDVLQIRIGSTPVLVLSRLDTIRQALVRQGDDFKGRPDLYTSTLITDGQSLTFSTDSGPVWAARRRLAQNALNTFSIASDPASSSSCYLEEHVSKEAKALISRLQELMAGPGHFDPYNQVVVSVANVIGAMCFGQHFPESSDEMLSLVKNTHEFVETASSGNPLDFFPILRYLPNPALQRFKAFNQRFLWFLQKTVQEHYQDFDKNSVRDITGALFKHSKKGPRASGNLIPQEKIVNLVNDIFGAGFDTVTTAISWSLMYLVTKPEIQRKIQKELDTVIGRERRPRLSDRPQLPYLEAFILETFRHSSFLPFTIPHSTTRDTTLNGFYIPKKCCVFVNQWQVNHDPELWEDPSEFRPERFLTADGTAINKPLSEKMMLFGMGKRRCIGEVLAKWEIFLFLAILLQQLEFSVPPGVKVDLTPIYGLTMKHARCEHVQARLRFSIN

[15] = Half life in plasma; assay type: ADME, cell-free

Voltage-gated inwardly rectifying potassium channel KCNH2, sequence (Q12809 whole entry): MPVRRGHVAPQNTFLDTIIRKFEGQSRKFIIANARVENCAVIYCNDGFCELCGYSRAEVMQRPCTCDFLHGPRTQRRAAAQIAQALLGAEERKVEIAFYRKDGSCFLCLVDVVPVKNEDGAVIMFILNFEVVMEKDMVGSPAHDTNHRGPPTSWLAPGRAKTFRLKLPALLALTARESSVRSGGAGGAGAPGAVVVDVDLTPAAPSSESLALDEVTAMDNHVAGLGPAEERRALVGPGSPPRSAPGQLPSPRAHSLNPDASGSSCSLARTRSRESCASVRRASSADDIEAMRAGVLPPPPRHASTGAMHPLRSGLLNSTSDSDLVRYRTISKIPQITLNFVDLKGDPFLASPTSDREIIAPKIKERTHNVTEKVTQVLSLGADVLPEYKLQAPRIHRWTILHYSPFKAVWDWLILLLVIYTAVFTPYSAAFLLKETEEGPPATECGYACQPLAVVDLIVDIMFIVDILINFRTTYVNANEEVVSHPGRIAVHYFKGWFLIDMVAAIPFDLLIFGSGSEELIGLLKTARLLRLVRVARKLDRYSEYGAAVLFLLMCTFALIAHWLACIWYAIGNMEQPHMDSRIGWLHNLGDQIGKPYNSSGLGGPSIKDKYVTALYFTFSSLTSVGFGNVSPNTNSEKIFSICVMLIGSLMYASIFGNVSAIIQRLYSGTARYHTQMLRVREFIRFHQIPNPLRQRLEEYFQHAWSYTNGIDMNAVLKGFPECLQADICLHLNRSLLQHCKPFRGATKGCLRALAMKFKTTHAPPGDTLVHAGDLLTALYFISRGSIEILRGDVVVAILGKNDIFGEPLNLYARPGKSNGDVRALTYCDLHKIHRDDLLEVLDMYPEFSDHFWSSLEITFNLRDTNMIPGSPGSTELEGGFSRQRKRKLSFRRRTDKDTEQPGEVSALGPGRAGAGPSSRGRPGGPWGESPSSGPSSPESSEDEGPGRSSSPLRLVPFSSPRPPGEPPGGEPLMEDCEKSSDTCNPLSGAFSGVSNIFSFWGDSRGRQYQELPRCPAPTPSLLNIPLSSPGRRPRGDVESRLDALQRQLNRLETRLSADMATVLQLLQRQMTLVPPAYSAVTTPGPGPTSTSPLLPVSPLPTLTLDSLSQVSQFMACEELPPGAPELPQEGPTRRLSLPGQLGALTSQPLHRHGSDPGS

SMILES | Ki [1] [nM] | IC50 [3] [nM] | also measured
N#Cc1nc(CCCN2CCCCC2)cc(-c2cccc(C(F)(F)F)c2)n1 | 160 | – | solubility [2]: 60 µg/mL (≈ 160 µM)
CCCc1cc(-c2cc(C(=O)N(CCN(C)C)Cc3ccccc3)cc(C(F)(F)F)c2)nc(C#N)n1 | 120 | – | –
N#Cc1nc(CCCNCC(F)(F)F)cc(-c2cccc(C(F)(F)F)c2)n1 | 500 | 30 | –
CN1CCN(CCCc2cc(-c3cccc(C(F)(F)F)c3)nc(C#N)n2)CC1 | – | 10 | –
N#Cc1nc(CCCN2CCOCC2)cc(-c2cccc(C(F)(F)F)c2)n1 | 320 | 9 | –
COCCNCCCc1cc(-c2cccc(C(F)(F)F)c2)nc(C#N)n1 | 560 | 10 | –
N#Cc1nc(CCCN2CCC(O)CC2)cc(-c2cccc(C(F)(F)F)c2)n1 | 1120 | – | –
N#Cc1nc(CCCNc2ccccn2)cc(-c2cccc(C(F)(F)F)c2)n1 | – | 3 | –
N#Cc1nc(CCCNCC(=O)O)cc(-c2cccc(C(F)(F)F)c2)n1 | > 10000 | – | –
N#Cc1nc(CCCNCc2nnn[nH]2)cc(-c2cccc(C(F)(F)F)c2)n1 | > 10000 | 11 | IC50 [4]: 1640 nM
N#Cc1nc(CCCNCC(N)=O)cc(-c2cccc(C(F)(F)F)c2)n1 | 3980 | – | –
CC(C)(NCCCc1cc(-c2cccc(C(F)(F)F)c2)nc(C#N)n1)C(N)=O | – | – | bioavailability [5]: 57%; bioavailability [6]: 29%; IC50 [7]: > 35000 nM; bioavailability [8]: 29%; solubility [2]: 393 µg/mL (≈ 1000 µM); IC50 [9]: 16 nM; IC50 [10]: > 35000 nM; IC50 [11]: > 10000 nM; IC50 [12]: 2510 nM; IC50 [13]: > 35000 nM; IC50 [14]: > 35000 nM
N#Cc1nc(CCCNC2(C(N)=O)CC2)cc(-c2cccc(C(F)(F)F)c2)n1 | 1580 | – | –
N#Cc1nc(CCCNC2(C(N)=O)CCC2)cc(-c2cccc(C(F)(F)F)c2)n1 | 2510 | – | –
N#Cc1nc(CCCNC2(C(N)=O)CCOCC2)cc(-c2cccc(C(F)(F)F)c2)n1 | > 10000 | 5 | half-life [15]: > 2.5 h
N#Cc1nc(CCCN2CCOC[C@H]2C(N)=O)cc(-c2cccc(C(F)(F)F)c2)n1 | > 10000 | 13 | half-life [15]: > 2.5 h
CCCc1cc(-c2cc(C(F)(F)F)ccc2C(=O)N(C)C)nc(C#N)n1 | – | 427 | –
CCCc1cc(-c2cc(C(=O)N(C)C)cc(C(F)(F)F)c2)nc(C#N)n1 | > 10000 | – | –
CCCc1cc(-c2cc(C(=O)N(C)CCN(C)C)cc(C(F)(F)F)c2)nc(C#N)n1 | 710 | – | –
CCCc1cc(-c2cc(C(=O)N(C)Cc3ccccc3)cc(C(F)(F)F)c2)nc(C#N)n1 | – | 9 | –
N#Cc1nc(CCC(=O)O)cc(-c2cccc(C(F)(F)F)c2)n1 | > 10000 | 166 | –
CCC(CC)NC(=O)CCc1cc(-c2cccc(C(F)(F)F)c2)nc(C#N)n1 | – | 389 | –
CNCCCc1cc(-c2cccc(C(F)(F)F)c2)nc(C#N)n1 | – | 6 | –
